PP1 inh: PP1-alpha (human) inhibition in PP5 counter-screen | purified PP1alpha, OMFP fluorescence | P62136 | actives 0.9% (n = 320,000) | inhibition, % at 6.7 µM;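 active means inhibition above the mean inhibition of all tested compounds plus 3 SD, computed separately for each screening campaign, cut at about 15% in these data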
Target sequence (P62136 whole entry, looked up): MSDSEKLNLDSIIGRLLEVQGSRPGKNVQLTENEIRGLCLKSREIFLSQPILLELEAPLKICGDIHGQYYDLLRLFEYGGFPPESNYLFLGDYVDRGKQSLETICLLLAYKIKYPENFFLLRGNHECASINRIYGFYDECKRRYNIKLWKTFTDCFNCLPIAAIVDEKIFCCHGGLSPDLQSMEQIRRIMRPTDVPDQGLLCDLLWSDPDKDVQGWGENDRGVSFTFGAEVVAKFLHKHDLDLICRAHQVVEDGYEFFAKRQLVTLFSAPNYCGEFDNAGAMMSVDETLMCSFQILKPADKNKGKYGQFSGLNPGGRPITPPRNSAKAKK
PP5 inh: inhibitors of human protein phosphatase 5 (PP5); P53041; purified PP5c, OMFP substrate fluorescence; inhibition, % at 6.7 µM; actives 0.18% (n = 320,000); AID 1987;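 active means inhibition above the campaign's mean inhibition across all tested compounds plus 3 SD, cut at about 9.5% in these data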;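 further: 0% = DMSO only and 100% = 100 µM cantharidin control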
NR2E3 ag-1: NR2E3 (human) agonism. Q9Y5X4. inhibition of corepressor binding, % at 4.78 µM. actives 0.12% (n = 320,000). GST-NR2E3/biotin-RetCOR TR-FRET, 1536-well;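 active means percent inhibition above the cutoff of mean plus 3 SD of all tested compounds, set per screening campaign, cut at about 20% in these data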;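 further: 0% = DMSO wells and 100% = biotin wells as full block of FRET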
Target sequence (Q9Y5X4 whole entry, looked up): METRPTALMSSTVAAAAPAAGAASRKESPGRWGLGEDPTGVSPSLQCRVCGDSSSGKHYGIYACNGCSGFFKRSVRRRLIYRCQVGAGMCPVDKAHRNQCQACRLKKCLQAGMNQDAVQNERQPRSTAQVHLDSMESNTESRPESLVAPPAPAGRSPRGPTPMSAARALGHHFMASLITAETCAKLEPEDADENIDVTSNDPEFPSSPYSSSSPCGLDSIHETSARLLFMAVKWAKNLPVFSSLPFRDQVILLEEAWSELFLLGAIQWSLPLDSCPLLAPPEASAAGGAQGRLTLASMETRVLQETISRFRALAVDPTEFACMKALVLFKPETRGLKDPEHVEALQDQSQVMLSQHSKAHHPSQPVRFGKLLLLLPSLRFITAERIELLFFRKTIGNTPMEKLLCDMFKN
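Material – GST-tagged NR2E3 plus biotinylated RetCOR corepressor · Quantity – NR2E3 fusion 1.35 nM · Times – 5 h incubation at 4 °C · Medium – pH 7.5 Tris-based buffer · Technique – TR-FRET, Eu(K)-anti-GST donor, streptavidin-D2 acceptor, ex 340, em 617/671 nm · Benchmarks – high control biotin, low control 0.6% DMSO · Format – 1536-well plates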
NR2E3 ag-2: activates human NR2E3 receptor | Q9Y5X4 | CHO-S Gal4-NCOR/VP16-NR2E3 two-hybrid, luciferase | inhibition of corepressor binding, % at 3.98 µM | actives 0.35% (n = 360,000) | AID 602229;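 active means inhibition above the mean of all tested compounds plus 3 SD, cut at about 70% in these data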;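 further: 0% = DMSO with NR2E3 transfected cells and 100% = cells lacking NR2E3 construct; higher means lower luciferase signal from less NR2E3 corepressor binding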
NR2E3 ag confirm: confirmation of human NR2E3 agonists; shares compounds with NR2E3 ag-2; CHO-S mammalian two-hybrid NR2E3-NCOR, luciferase luminescence; inhibition, % at 3.98 µM; actives 51% (n = 2,300); AID 624378;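 active means average inhibition above a cutoff equal to the mean inhibition of all tested compounds plus one SD, cut at about 70% in these data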;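 further: 0% = DMSO in NR2E3 cells and 100% = DMSO in cells lacking NR2E3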
VP16 counter: GAL4-VP16 reporter inhibition in NR2E3 agonist counterscreen. shares compounds with NR2E3 ag-2. inhibition, % at 3.98 µM. actives 29% (n = 2,300). CHO-S GAL4-VP16 luciferase reporter, luminescence;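 active means mean inhibition above a cutoff equal to the average over all tested compounds plus one standard deviation, cut at about 70% in these data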;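 further: luciferase from a UAS reporter driven by GAL4-VP16 transactivation; 0% = DMSO with VP16-transfected cells and 100% = DMSO with cells lacking VP16; higher means less reporter light so more repression of VP16 activity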
* hit, by the source's call; / = not tested or not shown. Hits are enriched below; roughly 1.3% of the tested compounds scored in any of these assays.

SMILES	PP1 inh	PP5 inh	NR2E3 ag-1	NR2E3 ag-2	NR2E3 ag confirm	VP16 counter
Cc1cc(C)c(C(=O)c2ccccc2C(=O)O)c(C)c1	/	/	/	17.8	/	/
CC(C)(C)c1ccc(S(=O)(=O)N2CCN(C(=O)C3=COCCO3)CC2)cc1	-0.3	2.1	-1.0	9.6	/	/
CCCCCc1ccc(CC(=O)Nn2c(C)nc3ccccc3c2=O)cc1	2.4	4.8	0.4	63.6	75.8*	70.0
CCOC(=O)[C@]12CCCC=C1N(Cc1ccco1)C(=O)[C@H](CC(=O)NCCC(C)C)C2	/	/	/	-25.5	/	/
COc1cccc(/C=C/C(=O)OCC(=O)Nc2nnc(-c3ccccc3)o2)c1OC	/	/	/	-18.1	/	/
CN(C(=O)CSc1cc(C(=O)c2nccn2C)c2ccccc2n1)c1ccccc1	-4.3	1.4	-0.8	80.8*	78.3*	61.4
CC(C)(C)c1ccc(-n2ncc3c2CCCC3NC(=O)CCN2CCCCC2=O)cc1 (centres undefined)	-2.7	0.4	2.3	52.1	33.8	42.0
O=C(CSc1ccccc1)N1CCC(N2CCC(C(=O)N3CCCC3)CC2)CC1	-4.0	-1.1	-1.6	88.1*	-9.3	-3.1
COC(=O)C1=COC(OC2OC(CO)C(O)C(O)C2O)C2C(C)CC(=O)C12 (centres undefined)	/	/	/	-3.6	/	/
N#C/C(=N\Nc1ccc(Cl)cc1)C(N)=S	-0.5	2.4	0.6	67.3	-14.0	5.5
O=C(Nc1nc(-c2ccccn2)cs1)c1cc2ccccc2o1	10.3	-1.7	0.5	-26.1	/	/
O=C(O)c1cc(-c2ccco2)nn1-c1ccc(Cl)cc1	/	/	/	-50.7	/	/
COc1ccc(-c2ccc(CN3C(C)C(=O)N(Cc4cn(CCC5OCCO5)nn4)CCS3(=O)=O)cc2)cc1OC (centres undefined)	/	/	/	-19.7	/	/
CCOc1ccc(N(CC(=O)NCc2ccc(F)cc2)C(=O)c2ccco2)cc1	-1.6	3.2	0.9	-6.2	/	/
CC(=NNC(=S)N1CC2CCC(CC2)C1)c1ccccn1	/	/	/	87.1*	-36.9	-8.9
CC(C(=O)N1CCc2ccccc21)N(C)CC(=O)Nc1cccc(F)c1 (centres undefined)	-3.8	1.8	-1.2	0.2	/	/
Cc1cc(C(=O)N/N=C(\CCC(=O)O)c2cccs2)c2ccccc2n1	-2.2	-2.3	-0.1	-26.9	/	/
Cc1cc(C)n(Cc2ccc(C(=O)O)cc2)n1	-3.5	0.4	1.2	-13.2	/	/
O=C(O)c1cccc(S(=O)(=O)Nc2ccc3c(c2)CCC3)c1	/	/	/	-15.0	/	/
O=C(Nc1ccc(OC(F)(F)F)cc1)Nc1cccc([N+](=O)[O-])c1	8.3	8.7	-3.5	93.7*	99.3*	87.9*
O=C(Nc1cc(C(F)(F)F)ccc1N1CCOCC1)c1ccco1	5.0	1.7	0.1	103.1*	-1.1	2.1
O=C1CC(SC(=S)C2CCCC2=O)C(=O)N1 (centres undefined)	/	/	/	4.2	/	/
Cc1cccc(C)c1N1CCN(C(c2cc3ccccc3o2)c2nnnn2C(C)(C)C)CC1 (centres undefined)	/	/	/	75.2*	83.8*	67.0
CC(C)CNC(=O)C1(N2C(=O)c3ccccc3C2=O)CCCC1	/	/	/	50.9	-11.0	1.7
O=C(N/N=C/c1ccc(Cl)cc1)c1ccc2nc[nH]c2c1	/	/	/	-20.6	/	/
SMILES	PP1 inh	PP5 inh	NR2E3 ag-1	NR2E3 ag-2	NR2E3 ag confirm	VP16 counter
Cc1ccc(S(=O)(=O)N2[C@@H](c3ccc(Br)cc3)C(C(=O)O)=CC[C@H]2c2ccc(Cl)c(Cl)c2)cc1	/	/	/	75.6*	73.9*	42.3
Cc1ccc(C(=O)N2CCN3C(=O)c4ccccc4C23c2ccc(Cl)cc2)cc1 (centres undefined)	2.1	2.2	1.5	74.1*	44.2	15.5
Cc1nc2ccc(NS(=O)(=O)c3ccc4c(c3)OCCO4)cc2s1	-1.0	1.9	-4.2	94.2*	97.3*	91.1*
Cc1cc(C)cc(NC(=O)CCc2nc3sc4c(c3c(=O)[nH]2)CCCC4)c1	4.6	0.0	1.1	83.9*	96.2*	16.1
NC(=O)c1ccccc1NC(=O)c1ccccc1Cl	-3.3	0.2	0.1	-6.1	/	/
C=CCn1c2ccccc2c(=O)c2cc(C#Cc3ccccn3)ccc21	5.2	1.8	2.7	-74.2	/	/
Cc1cc(=O)[nH]c(-c2cccnc2)n1	-1.3	-1.7	-4.4	-11.5	/	/
CCOc1ccc(/C=N/NC(=O)c2cc(-c3ccco3)nc3ccccc23)cc1	0.0	-0.2	0.6	2.8	/	/
CC(C)C[C@@H]1NC(=O)[C@H](C(C)C)NC(=O)c2cc([N+](=O)[O-])cc(I)c2NCC[C@@H](C(N)=O)NC1=O	1.4	3.5	0.4	/	/	/
COc1ccc(NC(=O)CCC(=O)N2CCCC2)c([N+](=O)[O-])c1	2.5	0.7	4.8	-2.6	/	/
O=C(NCc1cccnc1)/C(=C/c1ccc([N+](=O)[O-])cc1)NC(=O)c1ccccc1	/	/	/	-31.6	/	/
Cc1cccc2c1NC(=O)C2(c1ccc(O)cc1)c1ccc(O)cc1	5.2	2.7	-1.3	5.5	/	/
Cn1c(=O)c2[nH]c(CCCCCCCCc3nc4ccccc4[nH]3)nc2n(C)c1=O	/	/	/	68.0	78.8*	60.6
O=S(=O)(Nc1cccc2cccnc12)c1ccccc1	4.0	0.1	-0.1	85.8*	18.1	3.6
CC(=NNC(=S)N1CCN(C2CCCCCC2)CC1)c1ccccn1	/	/	/	77.9*	18.8	-6.7
CC(C)(C)NC(=O)NC(=O)CSc1n[nH]c(-c2ccccc2Br)n1	-0.9	-0.8	1.2	-17.3	/	/
Cc1ccc(C(=O)N/C(=C\c2cccc([N+](=O)[O-])c2)C(=O)NC(Cc2ccccc2)C(=O)O)cc1 (centres undefined)	-4.4	-2.0	4.7	-4.2	/	/
CC[C@H](C)[C@@H]1NC(=O)[C@@H](CC(C)C)NC(=O)[C@H](C(C)C)NC(=O)[C@H]2CSSC[C@H](NC1=O)C(=O)N2	/	/	/	101.9*	100.0*	98.1*
c1ccc(C(Cc2nc(-c3ccncc3)no2)c2ccccc2)cc1	2.3	0.3	-2.2	64.3	74.9*	56.1
CN(C)S(=O)(=O)Oc1cccc(C(=O)Nc2ccc(Cl)cc2)c1	2.0	4.2	1.4	59.6	30.4	6.7
O=C1c2ccc(Cl)cc2S(=O)(=O)c2cccc(C(=O)N3CCC(Cc4ccccc4)CC3)c21	-3.4	5.6	1.7	-6.5	/	/
CC1CCCCN1C(=O)COC(=O)c1cc(-c2cccs2)nn1-c1ccccc1 (centres undefined)	-1.2	-0.4	4.0	3.5	/	/
O=C(CCl)N1CCN2C(=O)c3ccccc3C12c1ccc(Cl)cc1 (centres undefined)	-0.6	2.4	-5.4	-21.2	/	/
C[C@H](CO)N1C[C@H](C)[C@H](CN(C)C(=O)c2ccccc2)OCc2ccccc2-c2c(n(C)c3ccccc23)C1=O	/	/	/	-17.9	/	/
Cn1nc(CC(=O)NCc2ccc(C(F)(F)F)cc2)c2ccccc2c1=O	-3.0	3.8	2.9	67.4	91.3*	78.8*
Nc1nc(N)c2c(ccc3c2ccn3Cc2cccc([N+](=O)[O-])c2)n1	/	/	/	37.9	/	/

Compound activity from PubChem BioAssay.
